Source: ChEMBL document CHEMBL2396611, “Synthesis and mechanism of hypoglycemic activity of benzothiazole derivatives” (J Med Chem, 2013)
The source made the active and inactive calls. The calls are words filed in the database; no cut-off is given here.

What was measured:
[1] = system: L6; test: Effect on total GLUT4 expression in rat L6 cell lysate at 25 uM after 30 mins to 5 hrs by Western blot analysis; assay type: functional, cell-based
Method in brief: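 Fully differentiated L6 myotubes, preconditioned in αMEM with 23.0 mM D-glucose; insulin exposure 30 min, test exposure 5 h. Whole-cell lysates made in Tris-HCl pH 7.5 buffer with phosphatase and protease inhibitors, 40 min at 4 °C. Protein measured by Bradford, 5-60 µg per lane. Western blot probed with rabbit polyclonal anti-GLUT1 or anti-GLUT4.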

[2] = system: Mus musculus; test: Antidiabetic activity in overnight fast KKAy mouse assessed as total body glucose clearance at 30 to 75 mg/kg, sc bid for 2 days; assay type: functional; conditions: dose mg/kg 30-75; route subcutaneous
[3] = system: Mus musculus; test: Toxicity in overnight fast KKAy mouse assessed as reduction of daily food intake at 30 to 75 mg/kg, sc bid for 2 days; assay type: organism-based; parameters: dose 30-75 mg/kg, route subcutaneous; conditions: in vivo, 48 h
Method in brief: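 Hyperglycemic KKAy mice given 30 or 75 mg/kg s.c. twice daily as a suspension in sesame oil; controls received oil (150 µl). Daily food intake recorded over the 2-day treatment; n=10 per group, mean ± SEM.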

[4] = target: Cytochrome P450 2C19 (Homo sapiens, UniProt P33261); test: Inhibition of CYP2C19 (unknown origin) by luminescent based assay; assay type: ADME
Cytochrome P450 2C19, sequence (P33261 whole entry): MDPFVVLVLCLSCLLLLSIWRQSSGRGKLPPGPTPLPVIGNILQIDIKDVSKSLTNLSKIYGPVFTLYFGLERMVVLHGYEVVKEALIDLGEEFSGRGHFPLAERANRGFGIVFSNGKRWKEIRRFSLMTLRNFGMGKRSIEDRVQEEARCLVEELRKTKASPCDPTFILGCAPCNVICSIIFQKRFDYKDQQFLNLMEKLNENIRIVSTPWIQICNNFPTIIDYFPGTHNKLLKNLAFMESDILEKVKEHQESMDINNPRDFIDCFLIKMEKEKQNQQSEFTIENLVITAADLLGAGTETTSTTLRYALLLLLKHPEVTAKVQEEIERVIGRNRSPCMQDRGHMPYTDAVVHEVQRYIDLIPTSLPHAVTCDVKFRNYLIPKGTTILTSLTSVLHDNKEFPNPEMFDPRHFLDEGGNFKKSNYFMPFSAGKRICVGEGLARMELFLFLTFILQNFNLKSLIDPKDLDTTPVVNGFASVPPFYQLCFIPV

[5] = target: T1, Cytochrome P450 1A2 (Homo sapiens, UniProt P05177); test: Inhibition of CYP1A2 (unknown origin) by luminescent based assay; assay type: ADME
T1 sequence (P05177 whole entry): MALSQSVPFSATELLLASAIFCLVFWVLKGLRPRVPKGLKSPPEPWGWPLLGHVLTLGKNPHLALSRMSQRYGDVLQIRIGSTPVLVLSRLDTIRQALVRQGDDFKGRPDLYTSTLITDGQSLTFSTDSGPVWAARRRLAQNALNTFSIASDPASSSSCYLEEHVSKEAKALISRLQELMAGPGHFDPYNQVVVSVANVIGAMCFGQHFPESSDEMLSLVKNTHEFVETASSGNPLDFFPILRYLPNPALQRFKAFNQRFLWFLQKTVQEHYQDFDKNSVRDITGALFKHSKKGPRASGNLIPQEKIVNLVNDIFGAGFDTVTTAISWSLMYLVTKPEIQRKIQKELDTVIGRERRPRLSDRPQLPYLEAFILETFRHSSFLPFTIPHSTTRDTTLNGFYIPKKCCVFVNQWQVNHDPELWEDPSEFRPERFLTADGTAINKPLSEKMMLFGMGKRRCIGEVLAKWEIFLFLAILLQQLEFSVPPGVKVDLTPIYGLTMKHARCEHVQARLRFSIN

[6] = Intrinsic clearance in BALB/c mouse liver microsomes at 2 uM; assay type: ADME, Microsome; conditions: read-out: CLH
[7] = system: Mus musculus; test: Antidiabetic activity in KKAy mouse assessed as reduction of blood glucose level at 30 to 75 mg/kg, sc bid for 4 days measured on day 3 relative to control; assay type: functional; parameters: scale not given: the % may be the effect or the level left; conditions: dose mg/kg 30-75; route subcutaneous
Method in brief: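 Hyperglycemic KKAy mice injected s.c. twice daily for 4 days with compound at 30 or 75 mg/kg suspended in sesame oil; controls received sesame oil (150 µl). Blood glucose measured at the indicated times, with day-zero levels taken as 100%. n=10 per group, mean ± SEM, compared with oil-treated group.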

[8] = system: Mus musculus; test: Antidiabetic activity in po dosed KKAy mouse assessed as reduction of blood glucose level; assay type: functional, organism-based
[9] = target: 5'-AMP-activated protein kinase catalytic subunit alpha-2 (Rattus norvegicus) (UniProt Q09137); test: Activation of AMPK in rat L6 cells assessed as increase of [3H]dGlc uptake after 5 hrs in presence of PI3K inhibitor wortmannin; assay type: cell-based
5'-AMP-activated protein kinase catalytic subunit alpha-2 (Rattus norvegicus), sequence (Q09137 whole entry): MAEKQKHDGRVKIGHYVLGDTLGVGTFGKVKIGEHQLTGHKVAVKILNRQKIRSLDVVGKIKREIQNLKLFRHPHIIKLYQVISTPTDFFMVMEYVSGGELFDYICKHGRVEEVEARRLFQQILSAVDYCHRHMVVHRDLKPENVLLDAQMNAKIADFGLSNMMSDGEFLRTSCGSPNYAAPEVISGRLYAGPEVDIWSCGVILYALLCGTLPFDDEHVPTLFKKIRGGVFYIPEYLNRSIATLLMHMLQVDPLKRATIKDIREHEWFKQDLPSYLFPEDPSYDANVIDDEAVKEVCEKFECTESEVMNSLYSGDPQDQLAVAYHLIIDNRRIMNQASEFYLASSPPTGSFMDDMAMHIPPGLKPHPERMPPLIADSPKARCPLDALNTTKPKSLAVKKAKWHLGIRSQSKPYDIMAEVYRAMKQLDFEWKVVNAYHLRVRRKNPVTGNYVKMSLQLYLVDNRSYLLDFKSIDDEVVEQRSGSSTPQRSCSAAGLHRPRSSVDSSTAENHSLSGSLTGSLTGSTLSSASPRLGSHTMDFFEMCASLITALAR
Method in brief: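 Myotubes treated with compound, insulin or vehicle in the absence or presence of 100 nM wortmannin or 100 nM Akt/PKB inhibitor, each added 30 min before compound or insulin. Compound C 5 μM was added 5 h before the uptake assay. Rate then measured by the standard 5-min [3H]dGlc uptake assay.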

[10] = target: 5'-AMP-activated protein kinase catalytic subunit alpha-2 (Rattus norvegicus) (UniProt Q09137); test: Increase in AMPK-mediated myc-tagged GLUT4 translocation in rat L6 cell plasma membrane at 25 uM after 5 hrs by colorimetric analysis
Method in brief: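 L6 lines stably carrying GLUT4myc or GLUT1myc, treated 5 h with test agent or DMSO; insulin given for 30 min. Live myotubes incubated with rabbit anti-c-Myc (1:200), washed, fixed in 3% formaldehyde, then HRP anti-rabbit IgG (1:2000). Developed with OPD and read at 492 nm to give relative surface transporter abundance.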

[11] = target: 5'-AMP-activated protein kinase catalytic subunit alpha-2 (Rattus norvegicus) (UniProt Q09137); test: Activation of AMPK in rat L6 cells assessed as AS-160 phosphorylation at Thr642 at 25 uM after 3 hrs by Western blot analysis relative to control; assay type: cell-based
Method in brief: (§1)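 Fully differentiated L6 myotubes, preincubated 3 h with or without 5 μM Compound C. Test agents: compound at 25 μM for 3 h, sorbitol 250 mM for 40 min, AICAR 4 mM for 30 min. Whole-cell lysates probed by Western blot for pSer79-ACC, ACC, pThr642-AS-160, AS-160 and α-tubulin; band densities summarized, n=3, vs respective controls.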

[12] = target: 5'-AMP-activated protein kinase catalytic subunit alpha-2 (Rattus norvegicus) (UniProt Q09137); test: Activation of AMPK in rat L6 cells assessed as AS-160 phosphorylation at Thr642 at 250 mM after 40 mins by Western blot analysis relative to control; assay type: cell-based; method in brief: as §1
[13] = target: 5'-AMP-activated protein kinase catalytic subunit alpha-2 (Rattus norvegicus) (UniProt Q09137); test: Activation of AMPK in rat L6 cells assessed as ACC phosphorylation at Ser79 at 4 mM after 30 mins by Western blot analysis relative to control; assay type: cell-based; method in brief: as §1
[14] = target: 5'-AMP-activated protein kinase catalytic subunit alpha-2 (Rattus norvegicus) (UniProt Q09137); test: Activation of AMPK in rat L6 cells assessed as ACC phosphorylation at Ser79 at 250 mM after 40 mins by Western blot analysis relative to control; assay type: cell-based; method in brief: as §1
[15] = system: L6; test: Activation of AMPKalpha in rat L6 cells assessed as phosphorylation at Thr172 at 150 uM after 4 hrs by Western blot analysis; assay type: cell-based
Method in brief: (§2)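 L6 myotubes treated 4 h with increasing compound concentrations (5 to 150 μM) or DMSO. Whole-cell lysates immunoblotted for pThr172-AMPKα, AMPKα and α-tubulin; phosphorylation expressed relative to DMSO-treated control.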

[16] = system: L6; test: Activation of AMPKalpha in rat L6 cells assessed as phosphorylation at Thr172 after 4 hrs by Western blot analysis; assay type: cell-based
[17] = system: L6; test: Activation of AMPKalpha in rat L6 cells assessed as phosphorylation at Thr172 at 100 uM after 4 hrs by Western blot analysis relative to control; assay type: cell-based; method in brief: as §2
[18] = system: L6; test: Activation of AMPKalpha in rat L6 cells assessed as phosphorylation at Thr172 at 25 uM after 4 hrs by Western blot analysis relative to control; assay type: cell-based; method in brief: as §2
[19] = target: 5'-AMP-activated protein kinase catalytic subunit alpha-2 (Rattus norvegicus) (UniProt Q09137); test: Activation of AMPK in rat L6 cells assessed as increase of [3H]dGlc uptake after 5 hrs; assay type: cell-based
Method in brief: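 Fully differentiated L6 myotubes preincubated 24 h in αMEM with 2% FCS and 23.0 mmol/L D-glucose, then 4 h serum-free with 0.5% BSA. Compound or DMSO vehicle given for the indicated times or concentrations. Uptake read after 5 min at room temperature in PBS pH 7.4 with 0.1 mmol/L dGlc and 1.3 μCi/mL [3H]dGlc, by scintillation of SDS lysates. Zero-time basal rate set as 100%; n=6.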

CCOc1ccc2nc(SCc3nc4ccccc4s3)sc2c1
Activity [1]: inactive | Activity [2]: 40% | Activity [3]: Non-toxic | inhibition (INH) [4]: Not Active | inhibition (INH) [5]: Not Active | microsomal CLint at 2 µM [6]: 692 µL/min/mg | Activity [7]: 50% | Activity [8]: inactive | Activity [9]: Active | Activity [10]: Active | fold change (FC) [11]: 1.09 | fold change (FC) [12]: 1.55 | fold change (FC) [13]: 3.63 | fold change (FC) [14]: 2.56 | fold change (FC) [15]: 7.6 | Activity [16]: Dose-dependent effect | fold change (FC) [17]: 5.2 | fold change (FC) [18]: 6.8 | Activity [19]: Dose-dependent effect
